Test results as given in ChEMBL document CHEMBL1141297, “Bioactive p-terphenyl derivatives from a Cordyceps-colonizing isolate of Gliocladium sp” (J Nat Prod, 2007).
In brackets after ≈: the same amount, converted by molar mass. Activity calls are given as the source filed them. The calls are words filed in the database; no cut-off is given here.

How the values were obtained:
[1] = test system: Staphylococcus aureus; test: Antimicrobial activity against Staphylococcus aureus ATCC 6538 at 100 ug/disk after 48 hrs; format: functional; conditions: ATCC 6538, 48 h, read-out: IZ
[2] = test system: HeLa; test: Growth inhibition of human HeLa cells after 4 hrs by MTT assay; format: functional, cell-based
Summary of the method: (§1)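 MTT viability: 10⁴ cells/well attached overnight, then exposed to serial dilutions (from a 10 mg/mL DMSO stock) in medium, with 0.2% DMSO vehicle, for 4 h at 37 °C, 5% CO₂. Medium was then changed to fresh DMEM, followed by MTT (0.5 mg/mL) for 3 h at 37 °C in the dark. Formazan was dissolved in DMSO and read at 540 nm to give IC50.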

[3] = test system: Aspergillus fumigatus; test: Antifungal activity against Aspergillus fumigatus ATCC 10894 at 100 ug/disk after 48 hrs
[4] = test system: Enterococcus faecalis; test: Antimicrobial activity against Enterococcus faecalis ATCC 19433 at 100 ug/disk after 24 hrs; format: functional, organism-based
Summary of the method: (§2)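 Bacteria were grown on Mueller-Hinton agar. 6 mm paper disks carrying 100 µg compound were placed on the agar surface and plates were incubated at 37 °C for 24 h. The read-out was the presence and diameter of the inhibition zone, with a ciprofloxacin disk (100 µg) as reference.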

[5] = test system: HCT-116; test: Growth inhibition of human HCT116 cells after 4 hrs by MTT assay; format: functional, cell-based; conditions: HCT-116, 4 h; summary of the method: as §1
[6] = test system: Candida albicans; test: Antifungal activity against Candida albicans ATCC 10231 at 100 ug/disk after 48 hrs
[7] = test system: Streptococcus mutans; test: Antimicrobial activity against Streptococcus mutans ATCC 25175 at 100 ug/disk after 24 hrs; format: functional, organism-based; summary of the method: as §2
[8] = test system: Staphylococcus aureus; test: Antimicrobial activity against Staphylococcus aureus ATCC 6538 after 24 hrs by broth dilution assay; format: functional; conditions: ATCC 6538, 24 h
[9] = test system: Micrococcus luteus; test: Antimicrobial activity against Sarcina lutea CMCC B28001 at 100 ug/disk after 24 hrs; format: functional, organism-based; summary of the method: as §2
[10] = test system: Geotrichum candidum; test: Antifungal activity against Geotrichum candidum AS2.498 at 100 ug/disk after 48 hrs

Compound | zone of inhibition at 100 µg/disc [1] [mm] | IC50 [2] [µM] | Activity [3] | Activity [4] | IC50 [5] [µM] | Activity [6] | Activity [7] | MIC [8] [µM] | Activity [9] | Activity [10]
O=C(O)c1cn(C2CC2)c2cc(N3CCNCC3)c(F)cc2c1=O [CIPROFLOXACIN] | 35 | – | – | – | – | – | – | – | – | –
COc1ccc(-c2cc(O)c(-c3ccc(OC)cc3)c(O)c2O[C@@H]2O[C@H](CO)[C@@H](O)[C@H](O)[C@H]2O)cc1 [GLIOCLADININ B] | 20 | 40 | inactive | inactive | 80 | inactive | inactive | 130 (≈ 65.1 µg/mL) | inactive | inactive
COC1=C(c2ccc(OC)cc2)C(=O)[C@H](O)[C@@](O)(c2ccc(OC)cc2)C1 [GLIOCLADININ A] | 15 | 54 | inactive | inactive | > 270 | inactive | inactive | 270 (≈ 100 µg/mL) | inactive | inactive
